Source: ChEMBL document CHEMBL1130003, “Synthesis and ligand binding of nortropane derivatives: N-substituted 2beta-carbomethoxy-3beta-(4'-iodophenyl)nortropane and N-(3-iodoprop-(2E)-enyl)-2beta-carbomethoxy-3beta-(3',4'-disubstituted phenyl)nortropane. New high-affinity and selective compounds for the dopamine transporter” (J Med Chem, 1997)

Tests used:
[1] = molecular target: Sodium-dependent serotonin transporter (Rattus norvegicus, UniProt P31652); test: Displacement of [3H]- paroxetine from serotonin transporter (5-HTT) in rat brain membranes; format: cell membranes
Method in brief: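 Rat frontoparietal cortex crude membranes in 50 mM Tris-HCl pH 7.4 with 120 mM NaCl, 5 mM KCl. [3H]paroxetine 0.5 nM (Kd 0.5 nM). Competitor 10^-5 to 10^-10 M. Incubation 22 °C, 1 h, then glass fiber filtration, ice-cold wash, beta counting. Nonspecific binding with 10^-6 M fluvoxamine. Run in duplicate. Ki from IC50 by Cheng-Prusoff.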

[2] = molecular target: Sodium-dependent dopamine transporter (Rattus norvegicus, UniProt P23977); test: Displacement of [3H]GBR-12935 from dopamine transporter (DAT) in rat brain membranes; format: cell membranes
Method in brief: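 Rat striatum crude membranes (100 µg protein) in sodium hydrogenocarbonate buffer pH 7.5 with 0.01% BSA. [3H]GBR-12935 1 nM (Kd 1.6 nM). Competitor 10^-5 to 10^-10 M. Incubation 37 °C, 1 h, then glass fiber filtration, ice-cold wash, beta counting. Nonspecific binding with 10^-6 M mazindol. Run in duplicate. Ki by Cheng-Prusoff.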

[3] = molecular target: Monoamine transporters; Norepininephrine & dopamine (Rattus norvegicus) (UniProt P23977+Q9WTR4); test: Selectivity index for norepinephrine and dopamine transporters; format: protein assay
[4] = molecular target: Monoamine transporters; serotonin & dopamine (Rattus norvegicus) (UniProt P31652+P23977); test: Selectivity index for serotonin and dopamine transporters; format: protein assay
[5] = molecular target: Norepinephrine transporter (Rattus norvegicus, UniProt Q9WTR4); test: Displacement of [3H]nisoxetine from norepinephrine transporter (NET) in rat brain membranes; format: cell membranes
Method in brief: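 Rat frontoparietal cortex crude membranes in 50 mM Tris-HCl pH 7.4, 120 mM NaCl, 5 mM KCl. [3H]nisoxetine 0.5 nM (Kd 1.3 nM). Competitor 10^-5 to 10^-10 M. Incubation 2 °C, 5 h, then filtration, wash, beta counting. Nonspecific binding with 10^-6 M desipramine. Run in duplicate. Ki from IC50 by Cheng-Prusoff.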

Chain of Norepinephrine transporter (Q9WTR4 whole entry): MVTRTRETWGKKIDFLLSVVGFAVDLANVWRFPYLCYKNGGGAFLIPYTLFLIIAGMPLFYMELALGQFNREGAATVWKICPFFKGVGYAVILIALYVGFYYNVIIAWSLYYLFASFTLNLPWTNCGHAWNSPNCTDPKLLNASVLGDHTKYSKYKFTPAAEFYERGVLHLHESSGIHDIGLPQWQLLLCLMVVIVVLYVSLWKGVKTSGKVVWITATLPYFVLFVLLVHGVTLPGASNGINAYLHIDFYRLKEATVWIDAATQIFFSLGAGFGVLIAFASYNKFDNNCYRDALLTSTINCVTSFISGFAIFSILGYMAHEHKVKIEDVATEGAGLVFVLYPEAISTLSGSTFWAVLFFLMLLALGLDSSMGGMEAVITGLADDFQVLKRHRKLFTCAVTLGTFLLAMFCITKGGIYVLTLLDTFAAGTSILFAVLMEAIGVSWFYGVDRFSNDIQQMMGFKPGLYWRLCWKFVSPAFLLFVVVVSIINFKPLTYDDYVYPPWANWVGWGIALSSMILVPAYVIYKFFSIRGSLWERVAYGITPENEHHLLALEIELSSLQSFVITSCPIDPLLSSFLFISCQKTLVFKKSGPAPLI
Chain of Sodium-dependent dopamine transporter (P23977 whole entry): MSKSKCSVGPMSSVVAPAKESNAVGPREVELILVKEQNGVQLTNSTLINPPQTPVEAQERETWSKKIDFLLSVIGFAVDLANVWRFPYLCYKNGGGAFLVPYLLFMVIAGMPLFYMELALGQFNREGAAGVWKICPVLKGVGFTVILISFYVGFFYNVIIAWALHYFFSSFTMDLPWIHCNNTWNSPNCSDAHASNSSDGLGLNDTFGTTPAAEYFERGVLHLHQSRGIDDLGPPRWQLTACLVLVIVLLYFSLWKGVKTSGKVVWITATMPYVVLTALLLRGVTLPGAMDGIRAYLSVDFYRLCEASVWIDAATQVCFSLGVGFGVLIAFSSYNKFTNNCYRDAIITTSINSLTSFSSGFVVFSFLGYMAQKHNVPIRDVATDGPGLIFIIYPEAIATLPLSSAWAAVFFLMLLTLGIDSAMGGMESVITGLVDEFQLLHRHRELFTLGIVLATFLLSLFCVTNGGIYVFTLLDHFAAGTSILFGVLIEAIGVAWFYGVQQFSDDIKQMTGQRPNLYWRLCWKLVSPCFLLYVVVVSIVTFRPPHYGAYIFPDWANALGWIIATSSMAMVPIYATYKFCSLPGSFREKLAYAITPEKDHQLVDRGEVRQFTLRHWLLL
Chain of Monoamine transporters; serotonin & dopamine (Rattus norvegicus) (P23977 whole entry, looked up): as the sequence (P23977 whole entry) above
Chain of Monoamine transporters; serotonin & dopamine (Rattus norvegicus) (P31652 whole entry, looked up): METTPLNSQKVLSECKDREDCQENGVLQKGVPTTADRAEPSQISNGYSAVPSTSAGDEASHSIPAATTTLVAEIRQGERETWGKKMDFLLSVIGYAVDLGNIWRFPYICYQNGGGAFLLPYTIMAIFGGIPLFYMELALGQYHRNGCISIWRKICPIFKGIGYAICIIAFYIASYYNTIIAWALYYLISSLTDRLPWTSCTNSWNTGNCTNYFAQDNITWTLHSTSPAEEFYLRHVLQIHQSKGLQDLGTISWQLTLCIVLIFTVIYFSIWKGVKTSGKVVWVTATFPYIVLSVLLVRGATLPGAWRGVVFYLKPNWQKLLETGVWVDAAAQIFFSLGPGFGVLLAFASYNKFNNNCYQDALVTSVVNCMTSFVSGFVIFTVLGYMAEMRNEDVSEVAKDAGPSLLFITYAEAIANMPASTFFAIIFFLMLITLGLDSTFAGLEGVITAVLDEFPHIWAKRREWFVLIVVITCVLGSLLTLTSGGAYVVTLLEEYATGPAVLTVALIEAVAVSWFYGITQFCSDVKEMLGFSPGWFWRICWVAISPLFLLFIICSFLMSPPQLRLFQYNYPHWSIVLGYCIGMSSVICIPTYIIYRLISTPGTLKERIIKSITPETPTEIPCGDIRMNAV
Chain of Sodium-dependent serotonin transporter (P31652 whole entry): as the sequence (P31652 whole entry, looked up) above

SMILES | Ki [1] | Ki [2] | Selectivity [3] | Selectivity [4] | Ki [5]
C/C=C/CN1C2CC[C@@H]1CC(c1ccc(I)cc1)[C@@H]2C(=O)OC (stereo not given in full) | 75 nM | 15 nM | 26.6 | 5 | 400 nM
COC(=O)[C@@H]1C2CC[C@H](C[C@@H]1c1ccc(I)cc1)N2C | 3 nM | 27 nM | 2.9 | 0.1 | 80 nM
COC(=O)[C@H]1C(c2ccccc2)C[C@H]2CCC1N2C/C=C/I (stereo not given in full) | 100 nM | 113 nM | > 8.8 | 0.8 | > 1000 nM
C=C(Br)CN1C2CC[C@@H]1CC(c1ccc(I)cc1)[C@@H]2C(=O)OC (stereo not given in full) | 200 nM | 30 nM | > 33 | 6.6 | > 1000 nM
COC(=O)[C@@H]1C2CCC(C[C@@H]1c1ccc(Cl)c(Cl)c1)N2C/C=C/I (stereo not given in full) | 50 nM | 29 nM | 17.2 | 1.7 | 500 nM
CCCc1ccc(C2C[C@H]3CCC([C@H]2C(=O)OC)N3C/C=C/I)cc1 (stereo not given in full) | 300 nM | 500 nM | 1.5 | 0.6 | 750 nM
COC(=O)[C@@H]1C2CCC(C[C@@H]1c1ccc(C)cc1)N2C/C=C/I (stereo not given in full) | 500 nM | 17 nM | > 58 | 29.4 | > 1000 nM
COC(=O)[C@H]1C(c2ccc(I)cc2)C[C@H]2CCC1N2Cc1ccccc1C (stereo not given in full) | 225 nM | 93 nM | > 10.6 | 2.4 | > 1000 nM
C#CCN1C2CC[C@@H]1CC(c1ccc(I)cc1)[C@@H]2C(=O)OC (stereo not given in full) | 100 nM | 14 nM | > 71 | 7.1 | > 1000 nM
COC(=O)[C@H]1C(c2ccc(C(C)C)cc2)C[C@H]2CCC1N2C/C=C/I (stereo not given in full) | 450 nM | 500 nM | > 2 | 0.9 | > 1000 nM
COC(=O)[C@@H]1C2CCC(C[C@@H]1c1ccc(I)cc1)N2Cc1ccccc1 (stereo not given in full) | 100 nM | 42 nM | 14.2 | 2.3 | 600 nM
COC(=O)[C@H]1C(c2ccc(I)cc2)C[C@H]2CCC1N2C/C=C/I (stereo not given in full) | 960 nM | 30 nM | 9.8 | 32 | 295 nM
